Assay results from ChEMBL document CHEMBL1629583, “Establishment of in vitro susceptibility testing methodologies and comparative activities of piperacillin in combination with the penem {beta}-lactamase inhibitor BLI-489” (2009).
Converted amounts (≈) assume the structure as drawn.

Key:
Format in all cases: functional
Haemophilus influenzae [1] = test: Antimicrobial activity against beta-lactamase-producing Haemophilus influenzae clinical isolate after 18 to 22 hrs by broth microdilution method in presence of beta-lactamase inhibitor Tazobactam
Outline: (§1)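 […] was used for CLSI broth microdilution with piperacillin-tazobactam. Inoculum was 10^5 CFU/ml, incubated 18 to 22 h at 35°C in ambient air. MIC was the lowest concentration with no growth visible to the unaided eye.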

Pseudomonas aeruginosa = test: Antimicrobial activity against Pseudomonas aeruginosa clinical isolate after 18 to 22 hrs by broth microdilution method in presence of beta-lactamase inhibitor Tazobactam
Outline: (§2)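 Piperacillin-tazobactam was tested by CLSI broth microdilution in Mueller-Hinton II broth against clinical isolates. Inoculum was 10^5 CFU/ml, with 18 to 22 h incubation at 35°C in ambient air. MIC was read as the lowest concentration completely inhibiting visible growth.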

Citrobacter koseri = test: Antimicrobial activity against Citrobacter koseri clinical isolate after 18 to 22 hrs by broth microdilution method in presence of beta-lactamase inhibitor BLI-489
Outline: (§3)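 CLSI broth microdilution in Mueller-Hinton II broth. Piperacillin serial dilutions were combined with BLI-489 held constant at 4 μg/ml. Inoculum was 10^5 CFU/ml. Plates were incubated 18 to 22 h at 35°C in ambient air. MIC was the lowest concentration completely inhibiting growth seen by the unaided eye. Piperacillin-tazobactam interpretive criteria were applied.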

[2] = test system: Bacteroides thetaiotaomicron; test: Antimicrobial activity against Bacteroides thetaiotaomicron clinical isolate after 18 to 22 hrs by broth microdilution method
Klebsiella aerogenes [3] = test: Antimicrobial activity against AmpC beta-lactamase-producing Enterobacter aerogenes clinical isolate after 18 to 22 hrs by broth microdilution method in presence of beta-lactamase inhibitor BLI-489; outline: as §3
Morganella morganii = test: Antimicrobial activity against Morganella morganii clinical isolate after 18 to 22 hrs by broth microdilution method in presence of beta-lactamase inhibitor BLI-489
Outline: (§4)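 CLSI broth microdilution in Mueller-Hinton II broth. Serial dilutions of piperacillin were tested with BLI-489 held at a constant 4 μg/ml. Inoculum was 10^5 CFU/ml. Plates were incubated 18 to 22 h at 35°C in ambient air. MIC was the lowest concentration giving complete growth inhibition by unaided eye.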

Klebsiella aerogenes [4] = test: Antimicrobial activity against Enterobacter aerogenes clinical isolate after 18 to 22 hrs by broth microdilution method in presence of beta-lactamase inhibitor BLI-489; outline: as §3
Klebsiella pneumoniae = test: Antimicrobial activity against class A extended spectrum beta-lactamase- and class D OXA- producing Klebsiella pneumoniae clinical isolate after 18 to 22 hrs by broth microdilution method in presence of beta-lactamase inhibitor Tazobactam; outline: as §2
Acinetobacter johnsonii = test: Antimicrobial activity against Acinetobacter johnsonii clinical isolate after 18 to 22 hrs by broth microdilution method in presence of beta-lactamase inhibitor BLI-489; outline: as §3
Serratia marcescens = test: Antimicrobial activity against Serratia marcescens clinical isolate after 18 to 22 hrs by broth microdilution method in presence of beta-lactamase inhibitor BLI-489; outline: as §4
Haemophilus influenzae [5] = test: Antimicrobial activity against beta-lactamase-negative Haemophilus influenzae clinical isolate after 18 to 22 hrs by broth microdilution method in presence of beta-lactamase inhibitor Tazobactam; outline: as §1
Streptococcus pneumoniae = test: Antimicrobial activity against penicillin-intermediate Streptococcus pneumoniae clinical isolate after 18 to 22 hrs by broth microdilution method in presence of beta-lactamase inhibitor Tazobactam
Outline: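 Broth microdilution per CLSI in Mueller-Hinton II broth supplemented with 5% lysed horse blood, using serial dilutions of piperacillin-tazobactam. Inoculum was 10^5 CFU/ml. Incubation was 18 to 22 h at 35°C in ambient air. MIC was the lowest concentration with no growth visible to the unaided eye.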

Proteus mirabilis = test: Antimicrobial activity against Proteus mirabilis clinical isolate after 18 to 22 hrs by broth microdilution method in presence of beta-lactamase inhibitor BLI-489; outline: as §4
Klebsiella oxytoca = test: Antimicrobial activity against Klebsiella oxytoca clinical isolate after 18 to 22 hrs by broth microdilution method in presence of beta-lactamase inhibitor BLI-489; outline: as §4
[6] = test system: Acinetobacter haemolyticus; test: Antimicrobial activity against Acinetobacter haemolyticus clinical isolate after 18 to 22 hrs by broth microdilution method in presence of beta-lactamase inhibitor Tazobactam
Outline: (§5)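 Piperacillin-tazobactam was tested on recent clinical isolates by CLSI broth microdilution in Mueller-Hinton II broth, with tazobactam at constant 4 μg/ml. Wells held 10^5 CFU/ml and were incubated 18 to 22 h at 35°C in ambient air. MIC was the lowest concentration with no growth visible to the unaided eye.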

Acinetobacter junii = test: Antimicrobial activity against Acinetobacter junii clinical isolate after 18 to 22 hrs by broth microdilution method in presence of beta-lactamase inhibitor Tazobactam; outline: as §5
Haemophilus influenzae [7] = test: Antimicrobial activity against beta-lactamase-negative Haemophilus influenzae clinical isolate after 18 to 22 hrs by broth microdilution method in presence of beta-lactamase inhibitor BLI-489
Outline: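 Haemophilus isolates were tested in Haemophilus test medium by CLSI broth microdilution. Serial piperacillin dilutions carried BLI-489 fixed at 4 μg/ml. Inoculum was 10^5 CFU/ml, incubated 18 to 22 h at 35°C in ambient air. MIC was the lowest concentration completely inhibiting growth by eye.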

Enterococcus hirae = test: Antimicrobial activity against Enterococcus hirae clinical isolate after 18 to 22 hrs by broth microdilution method in presence of beta-lactamase inhibitor BLI-489; outline: as §4
Streptococcus pyogenes = test: Antimicrobial activity against Streptococcus pyogenes clinical isolate after 18 to 22 hrs by broth microdilution method in presence of beta-lactamase inhibitor BLI-489
Outline: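 Streptococci were tested by CLSI broth microdilution in Mueller-Hinton II broth plus 5% lysed horse blood. Piperacillin dilutions contained a constant 4 μg/ml BLI-489. Inoculum was 10^5 CFU/ml, incubated 18 to 22 h at 35°C in air. MIC was the lowest concentration with no visible growth.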

[8] = test system: Haemophilus parainfluenzae; test: Antimicrobial activity against Haemophilus parainfluenzae clinical isolate after 18 to 22 hrs by broth microdilution method in presence of beta-lactamase inhibitor Tazobactam; outline: as §1
[9] = test system: Bacteroides thetaiotaomicron; test: Antimicrobial activity against Bacteroides thetaiotaomicron clinical isolate after 18 to 22 hrs by broth microdilution method in presence of beta-lactamase inhibitor BLI-489
[10] = test system: Peptostreptococcus anaerobius; test: Antimicrobial activity against Peptostreptococcus anaerobius clinical isolate after 18 to 22 hrs by broth microdilution method in presence of beta-lactamase inhibitor BLI-489

CCN1CCN(C(=O)N[C@@H](C(=O)N[C@@H]2C(=O)N3[C@@H]2SC(C)(C)[C@@H]3C(=O)O)c2ccccc2)C(=O)C1=O [PIPERACILLIN]
MIC50 (Haemophilus influenzae [1]): 0.008 µg/mL
MIC90 (Haemophilus influenzae [1]): 0.03 µg/mL
MIC50 (Pseudomonas aeruginosa): 16 µg/mL
MIC90 (Pseudomonas aeruginosa): > 128 µg/mL
MIC50 (Citrobacter koseri): 2 µg/mL
MIC90 (Citrobacter koseri): 8 µg/mL
MIC50 [2]: 32 µg/mL (≈ 61.8 µM)
MIC90 [2]: > 128 µg/mL
MIC50 (Klebsiella aerogenes [3]): 2 µg/mL
MIC90 (Klebsiella aerogenes [3]): 8 µg/mL
MIC50 (Morganella morganii): 0.25 µg/mL
MIC90 (Morganella morganii): 1 µg/mL
MIC50 (Klebsiella aerogenes [4]): 2 µg/mL
MIC90 (Klebsiella aerogenes [4]): 64 µg/mL
MIC50 (Klebsiella pneumoniae): 16 µg/mL
MIC90 (Klebsiella pneumoniae): > 128 µg/mL
MIC50 (Acinetobacter johnsonii): 4 µg/mL
MIC90 (Acinetobacter johnsonii): 16 µg/mL
MIC50 (Serratia marcescens): 1 µg/mL
MIC90 (Serratia marcescens): 4 µg/mL
MIC50 (Haemophilus influenzae [5]): 0.008 µg/mL
MIC90 (Haemophilus influenzae [5]): 0.03 µg/mL
MIC50 (Streptococcus pneumoniae): 0.5 µg/mL
MIC90 (Streptococcus pneumoniae): 1 µg/mL
MIC50 (Proteus mirabilis): 0.25 µg/mL
MIC90 (Proteus mirabilis): 0.5 µg/mL
MIC50 (Klebsiella oxytoca): 2 µg/mL
MIC90 (Klebsiella oxytoca): 8 µg/mL
MIC50 [6]: ≤ 0.12 µg/mL
MIC90 [6]: 32 µg/mL
MIC50 (Acinetobacter junii): ≤ 0.12 µg/mL
MIC90 (Acinetobacter junii): 32 µg/mL
MIC (Haemophilus influenzae [7]): ≤ 0.004 µg/mL
MIC50 (Haemophilus influenzae [7]): ≤ 0.004 µg/mL
MIC90 (Haemophilus influenzae [7]): 0.015 µg/mL
MIC50 (Enterococcus hirae): 2 µg/mL
MIC90 (Enterococcus hirae): 8 µg/mL
MIC (Streptococcus pyogenes): ≤ 0.004 µg/mL
MIC50 (Streptococcus pyogenes): ≤ 0.004 µg/mL
MIC90 (Streptococcus pyogenes): ≤ 0.004 µg/mL
MIC50 [8]: 0.06 µg/mL
MIC90 [8]: 0.25 µg/mL
MIC50 [9]: 16 µg/mL
MIC90 [9]: 16 µg/mL
MIC [10]: ≤ 0.015 µg/mL
MIC50 [10]: ≤ 0.015 µg/mL
MIC90 [10]: ≤ 0.015 µg/mL
